Experimental data from different studies.
Each line is one published result; the experiments were not run side by side.
Target: Cyclin-dependent kinase 13 (CDK13, Homo sapiens, UniProt Q14004)

N#CC1(c2ccccn2)CCN(Cc2cc(C(=O)N3CCCC3)c(=O)n3ccccc23)CC1
remaining binding (cell-free assay, competition with immobilised ligand; 1 µM): 100%

C[C@H]1CCN(c2nccc(-c3cnn4ncccc34)n2)C1
remaining binding (binding; 1 µM): 84%

O=C(Nc1cccnn1)N1CCC(=Cc2cccc(Oc3ccc(C(F)(F)F)cn3)c2)CC1
remaining binding (cell-free assay, competition with immobilised ligand; 1 µM): 100%

Cc1cnc(Nc2ccc(C(=O)N3CCC(N4CCCC4)CC3)cc2)nc1-c1cc2ccccc2s1
remaining binding (binding, competition with immobilised ligand; 1 µM): 50%

CN(C)c1nccc(-c2cnn3ncccc23)n1
remaining binding (binding; 1 µM): 84%

COCCOc1nc(-c2ccc(Cl)nc2)nc2c1CN(C(=O)c1ncn3ccccc13)CC2
remaining binding (cell-free assay, competition with immobilised ligand; 0.1 µM): 100%

O=C(NCCCN1CCOCC1)c1ccc(Nc2ncc(Cl)c(-c3ccc(Cl)s3)n2)cc1
remaining binding (binding, competition with immobilised ligand; 1 µM): 34%

CC1CCCN1c1nccc(-c2cnn3ncccc23)n1 (stereo not shown)
remaining binding (binding; 1 µM): 100%

COc1ncc2cc3ccccc3nc2c1C#N
remaining binding (cell-free assay, competition with immobilised ligand; 5 µM): 92%

Nc1ncc2c(n1)-c1c([nH]c3ccc(C#CC4CC4)cc13)CCCC2
remaining binding (binding, competition with immobilised ligand; 1 µM): 84%

CN(CCCC(F)(F)F)c1nccc(-c2cnn3ncccc23)n1
remaining binding (binding; 1 µM): 100%

COc1cnc(Nc2cccc(S(N)(=O)=O)c2)nc1N1CCN(c2ccccc2)CC1
remaining binding (binding, competition with immobilised ligand; 1 µM): 21%

O=C(NCCCN1CCOCC1)c1ccc(Nc2nccc(-c3cc4ccccc4s3)n2)cc1
remaining binding (binding, competition with immobilised ligand; 1 µM): 68%

O=C(Nc1cccnn1)N1CC(C/C=C/c2cncc(Oc3ccc(C(F)(F)F)cn3)n2)C1
remaining binding (cell-free assay, competition with immobilised ligand; 1 µM): 98%

FC(F)(F)Oc1cccc(-c2cnc3ccc(-c4ccncc4)nn23)c1
remaining binding (cell-free assay, competition with immobilised ligand; 5 µM): 99%

CN(C)c1ncc(F)c(-c2cnn3ncccc23)n1
remaining binding (binding; 1 µM): 96%

O=C(O)[C@H]1[C@H](Cn2nnc3ccccc3c2=O)CC[C@@H]1C(=O)c1ccc(OCCC2CCOCC2)cc1
remaining binding (cell-free assay, competition with immobilised ligand; 1 µM): 93%

N[C@@H]1CCN(c2nccc(-c3cnn4ncccc34)n2)C1
remaining binding (binding; 1 µM): 54%

O=C(NCC1CCOCC1)c1n[nH]cc1NC(=O)c1c(F)cccc1F
remaining binding (binding, competition with immobilised ligand; 1 µM): 66%
